# According to ChEMBL document CHEMBL1649571, “In vitro activity of TR-700, the active ingredient of the antibacterial prodrug TR-701, a novel oxazolidinone antibacterial agent” (2009):
# Columns and labels:
# Format in all cases: functional
# [1] = test system: Staphylococcus aureus; assay: Antibacterial activity against methicillin-susceptible Staphylococcus aureus by CLSI M7-A7 broth microdilution method
# In short: (§1)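 Reference broth microdilution MIC under aerobic conditions on recent (2005–2008) clinical isolates from U.S. and non-U.S. sites. QC strains run alongside, required to fall within published CLSI ranges.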
# [2] = test system: Staphylococcus aureus; assay: Antibacterial activity against methicillin-resistant Staphylococcus aureus by CLSI M7-A7 broth microdilution method; in short: as §1
# [3] = test system: Staphylococcus aureus; assay: Antibacterial activity against community-acquired methicillin-resistant Staphylococcus aureus by CLSI M7-A7 broth microdilution method; in short: as §1
# [4] = test system: Staphylococcus epidermidis; assay: Antibacterial activity against methicillin-susceptible Staphylococcus epidermidis by CLSI M7-A7 broth microdilution method
# [5] = test system: Staphylococcus epidermidis; assay: Antibacterial activity against methicillin-resistant Staphylococcus epidermidis by CLSI M7-A7 broth microdilution method; in short: as §1
# [6] = test system: Enterococcus faecalis; assay: Antibacterial activity against vancomycin-susceptible Enterococcus faecalis by CLSI M7-A7 broth microdilution method; in short: as §1
# [7] = test system: Enterococcus faecalis; assay: Antibacterial activity against vancomycin-resistant Enterococcus faecalis by CLSI M7-A7 broth microdilution method; in short: as §1
# [8] = test system: Enterococcus faecium; assay: Antibacterial activity against vancomycin-susceptible Enterococcus faecium by CLSI M7-A7 broth microdilution method; in short: as §1
# [9] = test system: Enterococcus faecium; assay: Antibacterial activity against vancomycin-resistant Enterococcus faecium by CLSI M7-A7 broth microdilution method; in short: as §1
# [10] = test system: Streptococcus pneumoniae; assay: Antibacterial activity against penicillin-susceptible Streptococcus pneumoniae by CLSI M7-A7 broth microdilution method; in short: as §1
# [11] = test system: Streptococcus pneumoniae; assay: Antibacterial activity against penicillin-intermediate Streptococcus pneumoniae by CLSI M7-A7 broth microdilution method; in short: as §1
# [12] = test system: Streptococcus pneumoniae; assay: Antibacterial activity against penicillin-resistant Streptococcus pneumoniae by CLSI M7-A7 broth microdilution method; in short: as §1
# [13] = test system: Streptococcus pyogenes; assay: Antibacterial activity against Streptococcus pyogenes by CLSI M7-A7 broth microdilution broth microdilution method; in short: as §1
# [14] = test system: Streptococcus agalactiae; assay: Antibacterial activity against Streptococcus agalactiae by CLSI M7-A7 broth microdilution method; in short: as §1
# [15] = test system: Haemophilus influenzae; assay: Antibacterial activity against Haemophilus influenzae by CLSI M7-A7 broth microdilution method
# In short: (§2)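 Recent (2005 to 2008) clinical isolates from U.S. (80%) and non-U.S. (20%) sites. Aerobic MICs were determined by CLSI reference broth microdilution, with quality control strains checked against the published CLSI ranges.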
# [16] = test system: Moraxella catarrhalis; assay: Antibacterial activity against Moraxella catarrhalis by CLSI M7-A7 broth microdilution method; in short: as §2
# [17] = test system: Bacteroides fragilis; assay: Antibacterial activity against Bacteroides fragilis by CLSI M11-A7 agar dilution method
# In short: (§3)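 Recent (2005 to 2008) clinical isolates. Anaerobes grown 48 h in an anaerobic glove box, with inoculum suspensions made in prereduced broth inside the box. A Steers replicator stamped the inoculum onto drug-supplemented agar. After absorption, plates were incubated 48 h at 37°C, then removed from the box and the MIC read. QC strains were run against the CLSI ranges.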
# [18] = test system: Phocaeicola vulgatus; assay: Antibacterial activity against Bacteroides vulgatus by CLSI M11-A7 agar dilution method; in short: as §3
# [19] = test system: Bacteroides thetaiotaomicron; assay: Antibacterial activity against Bacteroides thetaiotaomicron by CLSI M11-A7 agar dilution method; in short: as §3
# [20] = test system: Bacteroides ovatus; assay: Antibacterial activity against Bacteroides ovatus by CLSI M11-A7 agar dilution method; in short: as §3
# [21] = test system: Clostridium perfringens; assay: Antibacterial activity against Clostridium perfringens by CLSI M11-A7 agar dilution method
# In short: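 Reference agar dilution MIC on recent (2005–2008) clinical isolates. Cultures grown 48 h in an anaerobic glove box; inoculum suspended in prereduced broth inside the box and stamped by Steers replicator onto drug-supplemented agar. Plates incubated 48 h at 37°C before MIC reading. QC strains run alongside, required to fall within CLSI ranges.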
# [22] = test system: Peptostreptococcus anaerobius; assay: Antibacterial activity against Peptostreptococcus anaerobius by CLSI M11-A7 agar dilution method; in short: as §3
# [23] = test system: Parvimonas micra; assay: Antibacterial activity against Peptostreptococcus micros by CLSI M11-A7 agar dilution method; in short: as §3
# [24] = test system: Porphyromonas asaccharolytica; assay: Antibacterial activity against Porphyromonas asaccharolytica by CLSI M11-A7 agar dilution method; in short: as §3
# [25] = test system: Prevotella sp.; assay: Antibacterial activity against Prevotella sp. by CLSI M11-A7 agar dilution method; in short: as §3
structure (smiles),measurement,setting,value
Cc1onc(-c2ccccc2)c1C(=O)N[C@@H]1C(=O)N2[C@@H]1SC(C)(C)[C@@H]2C(=O)O [OXACILLIN],MIC50,[1],0.25 µg/mL
same,MIC90,[1],0.5 µg/mL
same,MIC50,[2],32 µg/mL
same,MIC90,[2],32 µg/mL
same,MIC50,[3],32 µg/mL
same,MIC90,[3],32 µg/mL
same,MIC50,[4],0.12 µg/mL
same,MIC90,[4],0.25 µg/mL
same,MIC50,[5],16 µg/mL
same,MIC90,[5],> 32 µg/mL
Cn1nnc(-c2ccc(-c3ccc(N4C[C@H](CO)OC4=O)cc3F)cn2)n1 [TEDIZOLID],MIC50,[6],0.5 µg/mL
same,MIC90,[6],1 µg/mL
same,MIC50,[7],0.5 µg/mL
same,MIC90,[7],0.5 µg/mL
same,MIC50,[8],0.5 µg/mL
same,MIC90,[8],1 µg/mL
same,MIC50,[9],0.5 µg/mL
same,MIC90,[9],0.5 µg/mL
same,MIC50,[10],0.25 µg/mL
same,MIC90,[10],0.25 µg/mL
same,MIC50,[11],0.25 µg/mL
same,MIC90,[11],0.25 µg/mL
same,MIC50,[12],0.25 µg/mL
same,MIC90,[12],0.25 µg/mL
same,MIC50,[13],0.25 µg/mL
same,MIC90,[13],0.5 µg/mL
same,MIC50,[14],0.25 µg/mL
same,MIC90,[14],0.5 µg/mL
same,MIC50,[15],8 µg/mL
same,MIC90,[15],16 µg/mL
same,MIC50,[16],2 µg/mL
same,MIC90,[16],4 µg/mL
same,MIC50,[17],4 µg/mL
same,MIC90,[17],4 µg/mL
same,MIC50,[18],2 µg/mL
same,MIC90,[18],4 µg/mL
same,MIC,[19],2 µg/mL
same,MIC50,[19],2 µg/mL
same,MIC90,[19],2 µg/mL
same,MIC50,[20],2 µg/mL
same,MIC90,[20],8 µg/mL
same,MIC50,[21],0.5 µg/mL
same,MIC90,[21],2 µg/mL
same,MIC50,[22],0.25 µg/mL
same,MIC90,[22],0.5 µg/mL
same,MIC50,[23],0.25 µg/mL
same,MIC90,[23],0.5 µg/mL
same,MIC,[24],0.25 µg/mL
same,MIC50,[24],0.25 µg/mL
same,MIC90,[24],0.5 µg/mL
same,MIC50,[25],1 µg/mL
same,MIC90,[25],4 µg/mL
same,MIC50,[1],0.5 µg/mL
same,MIC90,[1],0.5 µg/mL
same,MIC50,[2],0.5 µg/mL
same,MIC90,[2],0.5 µg/mL
same,MIC50,[3],0.5 µg/mL
same,MIC90,[3],0.5 µg/mL
same,MIC50,[4],0.25 µg/mL
same,MIC90,[4],0.5 µg/mL
same,MIC50,[5],0.25 µg/mL
same,MIC90,[5],0.5 µg/mL
CN[C@H](CC(C)C)C(=O)N[C@H]1C(=O)N[C@@H](CC(N)=O)C(=O)N[C@H]2C(=O)N[C@H]3C(=O)N[C@H](C(=O)N[C@H](C(=O)O)c4cc(O)cc(O)c4-c4cc3ccc4O)[C@H](O)c3ccc(c(Cl)c3)Oc3cc2cc(c3O[C@@H]2O[C@H](CO)[C@@H](O)[C@H](O)[C@H]2O[C@H]2C[C@](C)(N)[C@H](O)[C@H](C)O2)Oc2ccc(cc2Cl)[C@H]1O [VANCOMYCIN],MIC50,[6],1 µg/mL
same,MIC90,[6],2 µg/mL
same,MIC50,[7],> 32 µg/mL
same,MIC90,[7],> 32 µg/mL
same,MIC50,[8],1 µg/mL
same,MIC90,[8],1 µg/mL
same,MIC50,[9],> 32 µg/mL
same,MIC90,[9],> 32 µg/mL
same,MIC50,[10],0.25 µg/mL
same,MIC90,[10],0.5 µg/mL
same,MIC,[11],0.25 µg/mL
same,MIC50,[11],0.25 µg/mL
same,MIC90,[11],0.5 µg/mL
same,MIC50,[12],0.25 µg/mL
same,MIC90,[12],0.5 µg/mL
same,MIC50,[13],0.5 µg/mL
same,MIC90,[13],0.5 µg/mL
same,MIC50,[14],0.5 µg/mL
same,MIC90,[14],0.5 µg/mL
same,MIC50,[1],1 µg/mL
same,MIC90,[1],1 µg/mL
same,MIC50,[2],1 µg/mL
same,MIC90,[2],1 µg/mL
same,MIC50,[3],4 µg/mL
same,MIC90,[3],4 µg/mL
same,MIC50,[4],2 µg/mL
same,MIC90,[4],2 µg/mL
same,MIC50,[5],2 µg/mL
same,MIC90,[5],2 µg/mL
